Assays:
Type in all cases: functional
Felis catus [1] = assay: Average food consumed at the dose of 0.50 mg/kg (po) using 10 cats per dose level at 30 min (control day/ test day); 47/190; conditions: dose 0.5 mg/kg
How it was run: (§1)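 Cats given test compound suspended in 1% methylcellulose, or 1% methylcellulose placebo, by gavage 30 min before a preweighed test meal. Food was offered in surplus for 3 h, and intake was found by reweighing at 30, 60 and 180 min. Ten cats per dose, each dosed no more than once weekly. Test-day intake was compared with the preceding control day by two-tailed paired t test (p < 0.05); values are mean ± SD.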

Felis catus [2] = assay: Average food consumed at the dose of 0.016 mg/kg (po) using 10 cats per dose level at 180 min (control day/ test day); 46/193
Felis catus [3] = assay: Average food consumed at the dose of 0.25 mg/kg (po) using 10 cats per dose level at 60 min (control day/ test day); 35/200; how it was run: as §1
Felis catus [4] = assay: Average food consumed at the dose of 0.016 mg/kg (po) using 10 cats per dose level at 30 min (control day/ test day); 35/118
Felis catus [5] = assay: Average food consumed at the dose of 0.25 mg/kg (po) using 10 cats per dose level at 180 min (control day/ test day); 45/231
Felis catus [6] = assay: Average food consumed at the dose of 0.50 mg/kg (po) using 10 cats per dose level at 60 min (control day/ test day); 50/221; conditions: dose 0.5 mg/kg; how it was run: as §1
Felis catus [7] = assay: Average food consumed at the dose of 0.25 mg/kg (po) using 10 cats per dose level at 30 min (control day/ test day); 34/165; how it was run: as §1
Felis catus [8] = assay: Average food consumed at the dose of 0.063 mg/kg (po) using 10 cats per dose level at 60 min (control day/ test day); 28/130
Felis catus [9] = assay: Average food consumed at the dose of 0.063 mg/kg (po) using 10 cats per dose level at 30 min (control day/ test day); 14/112
Felis catus [10] = assay: Average food consumed at the dose of 0.016 mg/kg (po) using 10 cats per dose level at 60 min (control day/ test day); 41/160
Felis catus [11] = assay: Average food consumed at the dose of 0.50 mg/kg (po) using 10 cats per dose level at 180 min (control day/ test day); 50/256; conditions: dose 0.5 mg/kg; how it was run: as §1
Felis catus [12] = assay: Average food consumed at the dose of 0.063 mg/kg (po) using 10 cats per dose level at 180 min (control day/ test day); 59/195
Felis catus [13] = assay: Average food consumed at the dose of 0.50 mg/kg (po) using 10 cats per dose level at 60 min (control day/ test day); 45/142; conditions: dose 0.5 mg/kg; how it was run: as §1
Felis catus [14] = assay: Average food consumed at the dose of 0.50 mg/kg (po) using 10 cats per dose level at 180 min (control day/ test day); 43/193; conditions: dose 0.5 mg/kg; how it was run: as §1
Felis catus [15] = assay: Average food consumed at the dose of 0.50 mg/kg (po) using 10 cats per dose level at 30 min (control day/ test day); 33/109; conditions: dose 0.5 mg/kg; how it was run: as §1
Felis catus [16] = assay: Average food consumed at the dose of 0.50 mg/kg (po) using 10 cats per dose level at 60 min (control day/ test day); 42/155; conditions: dose 0.5 mg/kg; how it was run: as §1
Felis catus [17] = assay: Average food consumed at the dose of 0.016 mg/kg (po) using 10 cats per dose level at 60 min (control day/ test day); 30/137
Felis catus [18] = assay: Average food consumed at the dose of 0.063 mg/kg (po) using 10 cats per dose level at 60 min (control day/ test day); 32/138
Felis catus [19] = assay: Average food consumed at the dose of 0.016 mg/kg (po) using 10 cats per dose level at 180 min (control day/ test day); 39/190
Felis catus [20] = assay: Average food consumed at the dose of 0.50 mg/kg (po) using 10 cats per dose level at 180 min (control day/ test day); 45/221; conditions: dose 0.5 mg/kg; how it was run: as §1
Felis catus [21] = assay: Average food consumed at the dose of 0.25 mg/kg (po) using 10 cats per dose level at 60 min (control day/ test day); 26/127; how it was run: as §1
Felis catus [22] = assay: Average food consumed at the dose of 0.50 mg/kg (po) using 10 cats per dose level at 30 min (control day/ test day); 38/105; conditions: dose 0.5 mg/kg; how it was run: as §1
Felis catus [23] = assay: Average food consumed at the dose of 0.031 mg/kg (po) using 10 cats per dose level at 180 min (control day/ test day); 24/152
Felis catus [24] = assay: Average food consumed at the dose of 0.063 mg/kg (po) using 10 cats per dose level at 180 min (control day/ test day); 26/204
Felis catus [25] = assay: Average food consumed at the dose of 0.031 mg/kg (po) using 10 cats per dose level at 60 min (control day/ test day); 14/95
Felis catus [26] = assay: Average food consumed at the dose of 0.016 mg/kg (po) using 10 cats per dose level at 30 min (control day/ test day); 25/104
Felis catus [27] = assay: Average food consumed at the dose of 0.25 mg/kg (po) using 10 cats per dose level at 180 min (control day/ test day); 30/170
Felis catus [28] = assay: Average food consumed at the dose of 0.25 mg/kg (po) using 10 cats per dose level at 30 min (control day/ test day); 20/89
Felis catus [29] = assay: Average food consumed at the dose of 0.031 mg/kg (po) using 10 cats per dose level at 30 min (control day/ test day); 20/75
Felis catus [30] = assay: Average food consumed at the dose of 0.063 mg/kg (po) using 10 cats per dose level at 30 min (control day/ test day); 33/122

`CN1CCC(=C2c3ccccc3C=Cc3ccccc32)CC1` [CYPROHEPTADINE] gave an Average consumed (Felis catus [1]) of 135 g, an Average consumed (Felis catus [2]) of 157 g and an Average consumed (Felis catus [3]) of 129 g. For the same compound, the Average consumed (Felis catus [4]) was 75 g, the Average consumed (Felis catus [5]) was 179 g and the Average consumed (Felis catus [6]) was 157 g. The Average consumed (Felis catus [7]) was 109 g, the Average consumed (Felis catus [8]) was 80 g and the Average consumed (Felis catus [9]) was 56 g. It also gave an Average consumed (Felis catus [10]) of 108 g, an Average consumed (Felis catus [11]) of 194 g and an Average consumed (Felis catus [12]) of 134 g.
`CN1CCC(=C2c3cc(C(=O)O)ccc3CCn3cccc32)CC1.Cl` was tested, and the Average consumed (Felis catus [13]) was 125 g, the Average consumed (Felis catus [14]) was 173 g and the Average consumed (Felis catus [15]) was 92 g.
`CN1CCC(=C2c3ccccc3CCc3ccc(C(=O)O)cc32)CC1.Cl` was tested, and the Average consumed (Felis catus [16]) was 102 g, the Average consumed (Felis catus [17]) was 139 g and the Average consumed (Felis catus [18]) was 118 g. For the same compound, the Average consumed (Felis catus [19]) was 180 g, the Average consumed (Felis catus [20]) was 134 g and the Average consumed (Felis catus [21]) was 102 g. It also gave an Average consumed (Felis catus [22]) of 84 g, an Average consumed (Felis catus [23]) of 126 g and an Average consumed (Felis catus [24]) of 174 g. It also gave an Average consumed (Felis catus [25]) of 83 g, an Average consumed (Felis catus [26]) of 97 g and an Average consumed (Felis catus [27]) of 145 g. It also gave an Average consumed (Felis catus [28]) of 68 g, an Average consumed (Felis catus [29]) of 53 g and an Average consumed (Felis catus [30]) of 88 g.

From ChEMBL document CHEMBL1122018, “Synthesis and orexigenic activity of some 1-methyl-4-piperidylidene-Substituted pyrrolo[2,1-g][3] benzazepine and dibenzocycloheptene derivatives” (1982)
